Source: PubChem
thrombin 1536: blocks human thrombin protease activity; alpha-thrombin, Boc-VPR-AMC fluorogenic substrate cleavage; inhibition, % at 5 µM; actives 0.26% (n = 220,000);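 active = inhibition at or above 40%; inactive = inhibition below 40%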;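 also: 0% = enzyme with no compound and 100% = wells without enzyme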
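Assay system: human alpha-thrombin enzyme. Reagent: Boc-VPR-AMC substrate, 15 µM final. Compound dosing: one concentration per compound, 5 µM, with 0.2% DMSO. Incubation: room-temperature reaction. Technique: AMC fluorescence, 355/460 nm. Measure: % inhibition relative to enzyme controls and enzyme-free blanks.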
hK5 inh: blocks human kallikrein 5 protease activity | Q9Y337 | recombinant hK5, fluorogenic AMC substrate cleavage | inhibition, % at 5 µM | actives 0.59% (n = 210,000) | AID 873;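 active = inhibition of 40% or more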;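 also: 0% = enzyme controls without compound and 100% = no-enzyme blanks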
FXIIa inh 1536: factor XIIa (human) inhibition | P00748 | purified FXIIa, Boc-QGR-AMC fluorogenic substrate, 2 h | inhibition, % at 5 µM | actives 0.3% (n = 220,000) | AID 800; in the data active = inhibition above about 40%;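 also: 0% = enzyme with no compound and 100% = blank without enzyme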
Target sequence (P00748 20-372 limits assumed): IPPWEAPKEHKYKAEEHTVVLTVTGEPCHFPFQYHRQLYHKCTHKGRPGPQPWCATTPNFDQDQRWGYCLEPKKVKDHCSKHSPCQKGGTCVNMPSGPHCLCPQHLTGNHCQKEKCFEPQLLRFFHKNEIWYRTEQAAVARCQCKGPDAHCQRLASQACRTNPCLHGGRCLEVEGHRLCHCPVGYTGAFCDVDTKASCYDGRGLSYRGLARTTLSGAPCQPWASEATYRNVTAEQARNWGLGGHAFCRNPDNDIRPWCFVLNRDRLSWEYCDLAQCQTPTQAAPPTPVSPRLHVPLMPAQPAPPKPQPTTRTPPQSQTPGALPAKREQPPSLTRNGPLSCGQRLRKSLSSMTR
Target sequence (P00748 373-615 limits assumed): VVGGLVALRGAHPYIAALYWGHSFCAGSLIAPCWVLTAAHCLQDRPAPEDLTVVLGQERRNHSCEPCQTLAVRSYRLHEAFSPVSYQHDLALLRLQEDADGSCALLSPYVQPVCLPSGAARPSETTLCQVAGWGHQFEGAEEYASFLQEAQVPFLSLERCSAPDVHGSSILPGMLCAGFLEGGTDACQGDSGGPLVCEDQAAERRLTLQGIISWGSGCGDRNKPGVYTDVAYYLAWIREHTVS
Calpain2 inh: blocks pig calpain II enzyme activity; purified calpain II, fluorogenic peptide substrate, 30 min; inhibition, % at 16 µM; actives 0.37% (n = 220,000); AID 1236;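 active = inhibition above about 50%, limit read from the data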
FXIa inh: blocks human coagulation factor XIa protease activity; P03951; purified FXIa, Boc-Glu-Ala-Arg-AMC fluorogenic substrate; inhibition, % at 5 µM; actives 0.14% (n = 220,000); AID 798;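 active = inhibition of at least 40%; inactive = inhibition below 40%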;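 also: fluorescence of freed AMC excited at 355 nm; 0% = enzyme without compound and 100% = no enzyme blank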
Starred values were filed as active, the others as inactive. Sampled rows, rich in hits. Any-hit rate of the full collection: about 1.4%.

`CC1Cc2ccccc2N1C(=O)C1CCN(S(=O)(=O)Cc2ccccc2)CC1` (centres undefined) gave thrombin 1536 -3, hK5 inh -3, FXIIa inh 1536 14, Calpain2 inh 2 and FXIa inh -14.
For O=C(N/N=C/c1ccc(F)cc1)c1ccccc1 the results were thrombin 1536 -7, hK5 inh 2, FXIIa inh 1536 10, Calpain2 inh -21 and FXIa inh 0.
For CCc1nc2sccc2c(=O)[nH]1 the results were thrombin 1536 44*, hK5 inh 56*, FXIIa inh 1536 23, Calpain2 inh 11 and FXIa inh 32.
Screening Cn1c(SCC(=O)N2CCc3ccccc3C2)nnc1-c1cccs1 returned thrombin 1536 18, hK5 inh 43*, FXIIa inh 1536 22, Calpain2 inh 20 and FXIa inh 19.
`S=c1nc(-c2sccc2OCc2ccc(Cl)cc2Cl)[nH][nH]1` gave thrombin 1536 -10, hK5 inh -11, FXIIa inh 1536 8, Calpain2 inh 93* and FXIa inh 7.
`Cc1cc(C(=O)NNC(=S)NC(C)c2ccccc2)c2ccccc2n1` (centres undefined) gave thrombin 1536 2, hK5 inh -192, FXIIa inh 1536 12, Calpain2 inh -8 and FXIa inh 3.
Screening O=C(CCn1ccc2ccccc21)Nc1ccc(N2CCOCC2)cc1 returned thrombin 1536 1, hK5 inh -1, FXIIa inh 1536 -4, Calpain2 inh -9 and FXIa inh -1.
Cc1cc(C)n2nc(SCc3nnc(SCc4ccccc4Cl)s3)nc2n1 was read as thrombin 1536 19, hK5 inh -25, FXIIa inh 1536 0, Calpain2 inh 50* and FXIa inh -5.
For Cc1ccc(CSCC(=O)Nc2ccc3c(c2)OCO3)cc1 the results were thrombin 1536 -3, hK5 inh 46*, FXIIa inh 1536 26, Calpain2 inh -7 and FXIa inh 17.
CCCCOc1ccc(-c2nnn(C(C)C(=O)OCC)n2)cc1 (centres undefined) was read as thrombin 1536 -1, hK5 inh 5, FXIIa inh 1536 11, Calpain2 inh 29 and FXIa inh 4.
For COC(=O)c1sccc1-n1cccc1C(=O)C(=O)N1CCOCC1 the results were thrombin 1536 -3, hK5 inh -22, FXIIa inh 1536 -5, Calpain2 inh 11 and FXIa inh -4.
For COc1ccc(CNc2nc(-c3ccccc3)nn2C(=O)c2cccs2)cc1 the results were thrombin 1536 -8, hK5 inh -3, FXIIa inh 1536 4, Calpain2 inh -18 and FXIa inh -2.
For Cc1c(NS(=O)(=O)c2ccc3c(c2)Cc2ccccc2-3)c(=O)n(-c2ccccc2)n1C the results were thrombin 1536 0, hK5 inh -2, FXIIa inh 1536 1, Calpain2 inh -29 and FXIa inh -4.
Screening O=C(Nc1ccc(N2CCOCC2)cc1)c1cnsn1 returned thrombin 1536 13, hK5 inh 51*, FXIIa inh 1536 6, Calpain2 inh 8 and FXIa inh 2.
`COc1ccc(/C=C/C(=O)NC(=S)Nc2ccc(C(=O)O)cc2)cc1` gave thrombin 1536 -5, hK5 inh -13, FXIIa inh 1536 4, Calpain2 inh 74* and FXIa inh 5.
`Cc1cc2c(C)nc(N/N=C/c3ccc([N+](=O)[O-])cc3)nc2o1` gave thrombin 1536 12, hK5 inh 50*, FXIIa inh 1536 9, Calpain2 inh 8 and FXIa inh 13.
Screening CC(C)(C)c1ccc(C(=O)CSc2nc3ccccc3c(=O)[nH]2)cc1 returned thrombin 1536 14, hK5 inh 40*, FXIIa inh 1536 10, Calpain2 inh 21 and FXIa inh 14.
O=C(NCC1CCCO1)c1ccc(NS(=O)(=O)c2ccccc2)cc1 (centres undefined) was read as thrombin 1536 2, FXIIa inh 1536 11, Calpain2 inh 1 and FXIa inh 3.
`Clc1ccc(-c2ccccc2)nn1` gave thrombin 1536 -6, hK5 inh 45*, FXIIa inh 1536 5, Calpain2 inh 1 and FXIa inh -9.
Screening COc1cc(NS(=O)(=O)c2ccc(NC(=S)NC(=O)c3ccco3)cc2)ncn1 returned thrombin 1536 -5, hK5 inh -2, FXIIa inh 1536 2, Calpain2 inh -14 and FXIa inh -4.
`O=C(Oc1ccc2c(c1)OCO2)C12CC3CC(CC(C3)C1)C2` gave thrombin 1536 9, hK5 inh -6, FXIIa inh 1536 -5, Calpain2 inh 66* and FXIa inh -2.
For COc1ccccc1C1OC2=C(Nc3ccc([N+](=O)[O-])cc3N2)C1=O (centres undefined) the results were thrombin 1536 -3, hK5 inh 3, FXIIa inh 1536 2, Calpain2 inh 6 and FXIa inh -6.
For Cc1cccc(NC(=O)NCc2ccc3[nH]c(C)cc3c2)c1 the results were thrombin 1536 -4, hK5 inh 3, FXIIa inh 1536 13, Calpain2 inh 97* and FXIa inh 0.
Screening Cc1cc[n+](-c2[nH]c(=O)sc2/C=N/NC([S-])=Nc2ccccc2)cc1 returned thrombin 1536 0, hK5 inh -8, FXIIa inh 1536 17, Calpain2 inh -5 and FXIa inh 12.
Screening O=C(NCc1ccco1)C1CC(c2ccccc2O)=NO1 (centres undefined) returned thrombin 1536 -5, hK5 inh -4, FXIIa inh 1536 2, Calpain2 inh -25 and FXIa inh -7.
Screening C=CCc1cc(OC)ccc1OCCOCCN1CCc2ccccc2C1 returned thrombin 1536 -3, hK5 inh -14, FXIIa inh 1536 0, Calpain2 inh 22 and FXIa inh -8.
`CCOC(=O)CNC(=O)Cn1cnc2c(nnn2-c2ccc(C)cc2)c1=O` gave thrombin 1536 3, hK5 inh 1, FXIIa inh 1536 11, Calpain2 inh 20 and FXIa inh -1.
Screening O=c1c2c(-c3ccccc3)csc2ncn1/N=C/c1cccc([N+](=O)[O-])c1O returned thrombin 1536 0, FXIIa inh 1536 11, Calpain2 inh -7 and FXIa inh 6.
Screening CCC(Sc1nc(-c2ccccc2)c(C#N)c(=O)[nH]1)C(=O)Nc1nnc(C)s1 (centres undefined) returned thrombin 1536 -5, hK5 inh -13, FXIIa inh 1536 19, Calpain2 inh -10 and FXIa inh 3.
`O=[N+]([O-])c1cc(C(F)(F)F)ccc1NCCc1c[nH]c2ccccc12` gave thrombin 1536 -8, hK5 inh -5, FXIIa inh 1536 25, Calpain2 inh 50* and FXIa inh 20.
Screening O=C1C(=O)N(CC2CCCO2)C(c2ccccc2[N+](=O)[O-])/C1=C(/O)c1ccccc1 (centres undefined) returned hK5 inh 0, FXIIa inh 1536 10, Calpain2 inh 3 and FXIa inh 0.
`CCc1ccc[n+](-c2[nH]c(=O)sc2/C=N/N=C(\N)[O-])c1` gave thrombin 1536 25, hK5 inh 30, FXIIa inh 1536 23, Calpain2 inh 14 and FXIa inh 42*.
